Rows were chosen to be rich in hits. Some 2.9% of all compounds tested hit in one or more screens of this group.
TAG inh = triacylglycerol accumulation inhibition; H9c2 cells, Nile Red lipid (TAG) fluorescence; cells loaded with 200 µM oleic acid; 230,000 compounds, 0.66% hits; AID 651582; inhibition, % at 12.5 µM;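 active = pattern-corrected inhibition of lipid staining of at least 50% with the nuclear-stain viability signal not falling by more than 50%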
beta cell repl = inducers of beta-cell replication in MIN6 cells | MIN6 cells proliferation, ATPlite luminescence, 48 h; cells starved in 0.2% serum; 100% = growth in 10% serum | proliferation, % at 10 µM | 330,000 compounds, 0.29% hits | AID 2380;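 active = compounds whose signal lies at least 3.5 SD above the mean of all wells on their plate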
hiPSC survival = enhancers of human iPSC single-cell survival | survival enhancement, % at 20 µM | 360,000 compounds, 0.044% hits | hiPSC single-cell survival, ATPlite luminescence; 100% = ROCK inhibitor wells, 0% = DMSO; in the data active = survival enhancement above about 18%;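 note: cells exposed to compounds for 16 hours before the ATP read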
T cruzi repl = blocks replication of Trypanosoma cruzi; 300,000 compounds, 1.4% hits; T. cruzi beta-gal in NIH3T3, luminescence, 90 h; inhibition, % (concentration not given with the values);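 active = mean inhibition across valid replicates above about 55%, limit read from the data; inconclusive = mean below that limit but half or more replicates reach it; inactive = mean below it, under half of replicates reach it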;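 note: signal also drops with host cell toxicity which is not excluded here; higher percent means less beta-gal luminescence so fewer parasites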
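Read-out: Parasite load inhibition, % | Test system: Mouse NIH/3T3 fibroblasts infected with β-gal-expressing T. cruzi Tulahuen C4 | Amount: 5,000 cells/well | Medium: DMEM, 2% fetal bovine serum | Signal: GalScreen β-gal luminescence, detergent lysis, 60 min | Timing: 3 h attach, ≥90 h co-culture | Also added: Tulahuen C4 trypomastigotes, 5000/well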
PG9 binder = PG9 antibody binding by small molecule | inhibition, % at 6.7 µM | 360,000 compounds, 0.43% hits | TR-FRET gp120-PG9 antibody binding; in the data active = inhibition above about 8.5%
Rev-erbA mod = modulates human Rev-erb alpha binding to DNA | AID 1259318 | 370,000 compounds, 0.79% hits | activity, % at 10 µM | Rev-erbα–FITC-DNA binding, fluorescence polarization, 90 min;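 active = activity above about 14%, limit read from the data; passing the limit was not always enough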
Target sequence (P20393 whole entry, looked up): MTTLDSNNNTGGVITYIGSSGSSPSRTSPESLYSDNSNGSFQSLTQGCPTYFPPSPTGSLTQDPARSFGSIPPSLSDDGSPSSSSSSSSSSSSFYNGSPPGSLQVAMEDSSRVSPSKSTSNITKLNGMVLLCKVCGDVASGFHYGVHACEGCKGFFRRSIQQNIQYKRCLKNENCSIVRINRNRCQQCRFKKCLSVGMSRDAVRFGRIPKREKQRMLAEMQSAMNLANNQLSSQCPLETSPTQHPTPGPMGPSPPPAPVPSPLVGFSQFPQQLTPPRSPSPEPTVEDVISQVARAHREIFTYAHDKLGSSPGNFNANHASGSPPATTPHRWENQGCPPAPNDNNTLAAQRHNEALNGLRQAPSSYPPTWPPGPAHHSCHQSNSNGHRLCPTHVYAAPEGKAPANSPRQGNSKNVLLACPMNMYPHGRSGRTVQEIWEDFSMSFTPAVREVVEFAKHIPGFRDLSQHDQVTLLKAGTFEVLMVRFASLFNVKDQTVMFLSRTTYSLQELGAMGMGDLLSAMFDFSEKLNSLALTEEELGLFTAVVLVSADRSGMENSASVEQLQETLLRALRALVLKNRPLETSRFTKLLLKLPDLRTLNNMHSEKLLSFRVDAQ
Rev-erbA confirm = Rev-erb alpha (human) modulation, hit confirmation. activation, % at 25 µM. Rev-erb alpha FITC-DNA binding, fluorescence polarization, 90 min. shares compounds with Rev-erbA mod. 3,000 compounds, 61% hits;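 active = activation at or above a set limit, or at least 3 SD above the negative control mean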
RORg counter = counter-screen for Rev-erb alpha modulators: RORgamma DNA binding; purified RORgamma protein-FITC-DNA binding, fluorescence polarization; 910 compounds, 8% hits; AID 1259320; shares compounds with Rev-erbA mod; IC50, µM;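 active = Compounds whose fitted half-maximal concentration for disrupting protein-DNA binding is below 10 micromolar; the record names Rev-erb in its text, so the target is in doubt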
A number is an active result.

CN(CC(=O)Nc1ccc(Cl)cc1)S(=O)(=O)c1ccc2c(c1)n(C)c(=O)c(=O)n2C was read as beta cell repl inactive, hiPSC survival inactive, T cruzi repl inactive, PG9 binder inactive, Rev-erbA mod 63, Rev-erbA confirm 43 and RORg counter inactive.
For CN(C)C(CNC(=O)c1ccc([N+](=O)[O-])cc1Cl)c1ccco1 (stereo unspecified) the results were beta cell repl inactive, hiPSC survival inactive, T cruzi repl inactive, PG9 binder inactive and Rev-erbA mod inactive.
For COc1cccc(-c2nc(N3CCCCC3)c3ccccc3n2)c1O the results were TAG inh inactive, beta cell repl inactive, hiPSC survival inactive, T cruzi repl inactive, PG9 binder inactive and Rev-erbA mod inactive.
CNc1nc(C)c(C(=O)OCC(=O)OC)s1 was read as TAG inh inactive, beta cell repl inactive, hiPSC survival inactive, T cruzi repl inactive, PG9 binder inactive and Rev-erbA mod inactive.
Screening O=C(c1cc(-c2ccccc2Cl)nc2ccc(Br)cc12)N1CCN(c2ccccn2)CC1 returned TAG inh inactive, beta cell repl inactive, hiPSC survival inactive, T cruzi repl inactive, PG9 binder inactive, Rev-erbA mod 19 and Rev-erbA confirm inactive.
COc1ccc(Cl)cc1Nc1nc(C)nc2c1oc1ccccc12 was read as beta cell repl inactive, hiPSC survival inactive, T cruzi repl inactive, PG9 binder inactive, Rev-erbA mod 15 and Rev-erbA confirm 23.
CC(=O)Nc1ccc(NC(=O)/C(Cl)=C/c2ccccc2)cc1 was read as TAG inh inactive, beta cell repl inactive, hiPSC survival inactive, T cruzi repl inactive, PG9 binder inactive and Rev-erbA mod inactive.
For Cc1ccc(OCCn2cc(/C=C/C(=O)O)c3ccccc32)cc1 the results were beta cell repl inactive, hiPSC survival inactive, T cruzi repl inactive, PG9 binder inactive and Rev-erbA mod inactive.
Screening CC1=C(C(=O)OC2CCCCCCC2)C(c2cc3c(cc2Br)OCO3)CC(=O)N1 (stereo unspecified) returned TAG inh inactive, beta cell repl inactive, hiPSC survival inactive, T cruzi repl inactive, PG9 binder inactive, Rev-erbA mod 23 and Rev-erbA confirm 30.
COc1ccc(O)c(C(=O)c2cc(C(=O)NCCc3ccccc3)c(=O)n(CCc3ccccc3)c2)c1 was read as TAG inh inactive, beta cell repl inactive, hiPSC survival inactive, T cruzi repl inactive, PG9 binder inactive and Rev-erbA mod inactive.
O=C1NC(=O)c2c(Br)c(Br)c(Br)c(Br)c21 was read as TAG inh inactive, hiPSC survival inactive, PG9 binder inactive, Rev-erbA mod 395, Rev-erbA confirm 442 and RORg counter 7.5.
`Cc1ccc2nc(-c3cccc(Br)c3)cc(C(=O)NCC3CCCO3)c2c1` (stereo unspecified) gave beta cell repl inactive, hiPSC survival inactive, T cruzi repl inactive, PG9 binder inactive, Rev-erbA mod 24 and Rev-erbA confirm inactive.
For COc1cccc(-n2nnnc2SCC(=O)Nc2ccc3c(c2)OCCO3)c1 the results were TAG inh inactive, beta cell repl inactive, hiPSC survival inactive, T cruzi repl inactive, PG9 binder inactive, Rev-erbA mod 30, Rev-erbA confirm 46 and RORg counter inactive.
`COc1cc2c3nnc(-c4ccccc4)c-3cn(Cc3ccc(F)cc3)c2cc1OC` gave TAG inh inactive, beta cell repl inactive, hiPSC survival inactive, T cruzi repl inactive, PG9 binder inactive, Rev-erbA mod 23 and Rev-erbA confirm inactive.
COc1cccc(-c2cc(N3C(=O)Nc4ccccc4N3O)n[nH]2)c1 was read as beta cell repl inactive, hiPSC survival inactive, T cruzi repl inactive, PG9 binder inactive and Rev-erbA mod inactive.
For O=C(NCc1ccccc1Cl)C1(S(=O)(=O)c2ccc(Cl)cc2)CC1 the results were beta cell repl inactive, hiPSC survival inactive, T cruzi repl inactive, PG9 binder inactive and Rev-erbA mod inactive.
For CC(C)c1ccc(/C=N/NC(=O)CCNC(=O)c2ccccc2)cc1 the results were beta cell repl inactive, hiPSC survival inactive, T cruzi repl inactive, PG9 binder inactive and Rev-erbA mod inactive.
Screening Cc1ccc(-c2nc(NC(=O)CSc3cc(C)c4ccccc4n3)ns2)cc1 returned TAG inh inactive, beta cell repl inactive, hiPSC survival inactive, T cruzi repl inactive, PG9 binder inactive, Rev-erbA mod 499, Rev-erbA confirm 61 and RORg counter inactive.
Screening O=C1N(Cc2ccccc2)c2ccccc2OC1(F)F returned TAG inh inactive, hiPSC survival inactive, PG9 binder inactive and Rev-erbA mod inactive.
For COCCN1C(=O)/C(=C/c2ccc(N3CCCC3)cc2C)SC1=S the results were TAG inh inactive, beta cell repl inactive, hiPSC survival inactive, T cruzi repl inactive, PG9 binder inactive, Rev-erbA mod 25, Rev-erbA confirm 39 and RORg counter inactive.
CCN(Cc1ccccc1)S(=O)(=O)c1ccc(S(=O)(=O)N(Cc2ccccn2)Cc2ccco2)cc1 was read as beta cell repl inactive, hiPSC survival inactive, T cruzi repl inactive, PG9 binder inactive and Rev-erbA mod inactive.
For O=C(c1[nH]c(C(F)(F)F)nc1-c1ccccc1)N1CCN(CCN2CCOCC2)CC1 the results were hiPSC survival inactive, PG9 binder inactive and Rev-erbA mod inactive.
For O=C(NCCCCc1ccccc1)c1cccc([N+](=O)[O-])c1 the results were TAG inh inactive, beta cell repl inactive, hiPSC survival inactive, T cruzi repl inactive, PG9 binder inactive and Rev-erbA mod inactive.
`Cc1ccc(C(=O)Nc2ccc(C(F)(F)F)n(C)c2=O)cc1` gave TAG inh inactive, beta cell repl inactive, hiPSC survival inactive, T cruzi repl inactive, PG9 binder inactive, Rev-erbA mod 28 and Rev-erbA confirm inactive.
Screening CCCc1nc2c(=O)n(C)c(=O)nc-2n(C)n1 returned TAG inh inactive, hiPSC survival inactive, PG9 binder inactive and Rev-erbA mod inactive.
For COc1ccc(-c2c(C(F)(F)F)oc3cc(OCC(=O)Nc4ccccc4C(F)(F)F)ccc3c2=O)cc1OC the results were hiPSC survival inactive, T cruzi repl inactive, PG9 binder inactive, Rev-erbA mod 37 and Rev-erbA confirm 20.
CC(=O)c1ccc(N2CCN(c3ccc(C(F)(F)F)cn3)CC2)cc1 was read as hiPSC survival inactive, T cruzi repl inactive, PG9 binder inactive, Rev-erbA mod 37 and Rev-erbA confirm 29.
CC(=O)CSc1nc2cc3c(cc2cc1C#N)OCCO3 was read as TAG inh inactive, beta cell repl inactive, hiPSC survival inactive, T cruzi repl inactive, PG9 binder inactive, Rev-erbA mod 20 and Rev-erbA confirm 20.
`CCC(C)(C)n1nnnc1CN1CCN(c2nc3cc(OC)ccc3cc2C#N)CC1` gave TAG inh inactive, beta cell repl inactive, hiPSC survival inactive, T cruzi repl inactive, PG9 binder inactive, Rev-erbA mod 56 and Rev-erbA confirm inactive.
